Results taken from ChEMBL document CHEMBL3739352, “Anticonvulsant activity, crystal structures, and preliminary safety evaluation of N-trans-cinnamoyl derivatives of selected (un)modified aminoalkanols” (Eur J Med Chem, 2016).
The source made the active and inactive calls. The rule behind the calls is not given here.

Assays:
Mus musculus [1] = experiment: Neurotoxicity in albino Carworth Farms No.1 mouse at 300 mg/kg, ip after 4 hrs by rotarod test; type: toxicity, organism-based; conditions: in vivo
Outline: (§1)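 Mice (albino Carworth Farms No.1) were dosed i.p. at 30, 100 or 300 mg/kg in 0.5% methylcellulose. They were tested 0.5 and 4 h later on a 1-inch knurled rod rotating at 6 rpm. Neurotoxicity was scored if a mouse could not stay on the rod for at least 1 min in each of three trials. Results are given as animals toxic/animals tested, with deaths noted.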

Salmonella typhimurium [2] = experiment: Mutagenicity in Salmonella typhimurium TA98 assessed as number of revertants at 1000 ug/plate by Ames test (reference value: 23 +/- 3); type: toxicity, organism-based; conditions: salmonella enterica subsp. enterica serovar typhimurium
Salmonella typhimurium [3] = experiment: Mutagenicity in Salmonella typhimurium TA1535 assessed as mutagenic index at 1000 ug/plate by Ames test; type: toxicity, organism-based; conditions: salmonella enterica subsp. enterica serovar typhimurium
Salmonella typhimurium [4] = experiment: Mutagenicity in Salmonella typhimurium TA1535 assessed as number of revertants at 100 ug/plate by Ames test (reference value: 10 +/- 3); type: toxicity, organism-based; conditions: salmonella enterica subsp. enterica serovar typhimurium
Salmonella typhimurium [5] = experiment: Mutagenicity in Salmonella typhimurium TA1535 assessed as assessed as mutagenic index at 500 ug/plate by Ames test; type: toxicity, organism-based; conditions: salmonella enterica subsp. enterica serovar typhimurium
Salmonella typhimurium [6] = experiment: Mutagenicity in Salmonella typhimurium TA100 assessed as mutagenic index at 500 ug/plate by Ames test; type: toxicity, organism-based; conditions: salmonella enterica subsp. enterica serovar typhimurium
Outline: (§2)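 Ames preincubation test. Strain culture was grown 12 h at 37 °C in nutrient broth, then mixed with compound in DMSO (final 4, 20, 100, 500, 1000 per plate) and buffer in top agar with trace histidine. This was plated on glucose minimal agar for 48 h at 37 °C. Mutagenic index = revertants with compound / DMSO control revertants, from three independent repeats.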

Salmonella typhimurium [7] = experiment: Mutagenicity in Salmonella typhimurium TA98 assessed as mutagenic index at 4 ug/plate by Ames test; type: toxicity, organism-based; conditions: salmonella enterica subsp. enterica serovar typhimurium
[8] = Lipophilicity of the compound using 90% methanol in water at 1 mg/ml by RT-TLC analysis; type: physicochemical; conditions: buffer
Outline: (§3)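 Reversed-phase TLC with a methanol–water mobile phase at the stated methanol content (v/v). Compounds were spotted from 1 mg/mL methanol solutions after 1 h chamber saturation and located under UV light. Rf was measured and RM = log(1/Rf − 1) calculated.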

Mus musculus [9] = experiment: Anticonvulsant activity in albino Carworth Farms No.1 mouse assessed as protection against maximal electroshock-induced seizures at 300 mg/kg, ip after 0.5 hrs; type: functional, organism-based
Outline: (§4)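 Mouse i.p. screen in Carworth Farms No.1 albino mice at 30, 100 or 300 mg/kg in 0.5% methylcellulose. Testing was at 0.5 and 4 h after injection, by maximal electroshock or by subcutaneous pentetrazol challenge. Scoring was number protected / number used.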

[10] = Lipophilicity of the compound using 85% methanol in water at 1 mg/ml by RT-TLC analysis; type: physicochemical; conditions: buffer; outline: as §3
Salmonella typhimurium [11] = experiment: Mutagenicity in Salmonella typhimurium TA98 assessed as number of revertants at 500 ug/plate by Ames test (reference value: 23 +/- 3); type: toxicity, organism-based; conditions: salmonella enterica subsp. enterica serovar typhimurium
[12] = Lipophilicity of the compound at 1 mg/ml by RT-TLC analysis relative to 0% methanol; type: physicochemical; conditions: methanol/water
Outline: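 Reversed-phase TLC used methanol–water mobile phases of 95–65% methanol. Compounds were applied from 1 mg/mL methanol solutions after 1 h chamber saturation, with UV detection. RM = log(1/Rf − 1) was calculated at each methanol level and extrapolated linearly (RM = RM0 + bC) to 0% methanol to give RM0.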

Salmonella typhimurium [13] = experiment: Mutagenicity in Salmonella typhimurium TA1535 assessed as number of revertants at 500 ug/plate by Ames test (reference value: 10 +/- 3); type: toxicity, organism-based; conditions: salmonella enterica subsp. enterica serovar typhimurium
Salmonella typhimurium [14] = experiment: Mutagenicity in Salmonella typhimurium TA100 assessed as number of revertants at 100 ug/plate by Ames test (reference value: 77 +/-4); type: toxicity, organism-based; conditions: salmonella enterica subsp. enterica serovar typhimurium
Outline: (§5)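 Salmonella TA100 preincubation Ames assay: overnight-type 12 h broth culture at 37 °C, compound in DMSO at final 4–1000 per plate, top agar with trace histidine, glucose minimal agar, 48 h at 37 °C. Revertant colonies per plate were counted, with a DMSO negative control and a sodium azide positive control. Three independent repetitions were run.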

Salmonella typhimurium [15] = experiment: Mutagenicity in Salmonella typhimurium TA100 assessed as mutagenic index at 4 ug/plate by Ames test; type: toxicity, organism-based; conditions: salmonella enterica subsp. enterica serovar typhimurium; outline: as §2
Mus musculus [16] = experiment: Anticonvulsant activity in albino Carworth Farms No.1 mouse assessed as protection against maximal electroshock-induced seizures at 100 mg/kg, ip after 4 hrs; type: functional, organism-based; outline: as §4
Mus musculus [17] = experiment: Anticonvulsant activity in albino Carworth Farms No.1 mouse assessed as protection against maximal electroshock-induced seizures at 30 mg/kg, ip after 4 hrs; type: functional, organism-based; outline: as §4
[18] = Lipophilicity of the compound using 65% methanol in water at 1 mg/ml by RT-TLC analysis; type: physicochemical; conditions: buffer; outline: as §3
Salmonella typhimurium [19] = experiment: Mutagenicity in Salmonella typhimurium TA98 assessed as number of revertants at 20 ug/plate by Ames test (reference value: 23 +/- 3); type: toxicity, organism-based; conditions: salmonella enterica subsp. enterica serovar typhimurium
Salmonella typhimurium [20] = experiment: Mutagenicity in Salmonella typhimurium TA100 assessed as number of revertants at 1000 ug/plate by Ames test (reference value: 77 +/-4); type: toxicity, organism-based; conditions: salmonella enterica subsp. enterica serovar typhimurium; outline: as §5
Salmonella typhimurium [21] = experiment: Mutagenicity in Salmonella typhimurium TA98 assessed as number of revertants at 4 ug/plate by Ames test (reference value: 23 +/- 3); type: toxicity, organism-based; conditions: salmonella enterica subsp. enterica serovar typhimurium
Mus musculus [22] = experiment: Anticonvulsant activity in albino Carworth Farms No.1 mouse assessed as protection against maximal electroshock-induced seizures at 30 mg/kg, ip after 0.5 hrs; type: functional, organism-based; outline: as §4
Salmonella typhimurium [23] = experiment: Mutagenicity in Salmonella typhimurium TA1535 assessed as assessed as mutagenic index at 20 ug/plate by Ames test; type: toxicity, organism-based; conditions: salmonella enterica subsp. enterica serovar typhimurium; outline: as §2
Salmonella typhimurium [24] = experiment: Mutagenicity in Salmonella typhimurium TA98 assessed as mutagenic index at 1000 ug/plate by Ames test; type: toxicity, organism-based; conditions: salmonella enterica subsp. enterica serovar typhimurium
Mus musculus [25] = experiment: Anticonvulsant activity in albino Carworth Farms No.1 mouse assessed as protection against subcutaneous dosed pentetrazol-induced seizures at 30 mg/kg, ip after 4 hrs; type: functional, organism-based; outline: as §4
Mus musculus [26] = experiment: Neurotoxicity in albino Carworth Farms No.1 mouse at 100 mg/kg, ip after 0.5 hrs by rotarod test; type: toxicity, organism-based; conditions: in vivo; outline: as §1
Salmonella typhimurium [27] = experiment: Mutagenicity in Salmonella typhimurium TA1535 assessed as number of revertants at 1000 ug/plate by Ames test (reference value: 10 +/- 3); type: toxicity, organism-based; conditions: salmonella enterica subsp. enterica serovar typhimurium
Mus musculus [28] = experiment: Anticonvulsant activity in albino Carworth Farms No.1 mouse assessed as protection against subcutaneous dosed pentetrazol-induced seizures at 100 mg/kg, ip after 0.5 hrs; type: functional, organism-based; outline: as §4
Salmonella typhimurium [29] = experiment: Mutagenicity in Salmonella typhimurium TA100 assessed as number of revertants at 500 ug/plate by Ames test (reference value: 77 +/-4); type: toxicity, organism-based; conditions: salmonella enterica subsp. enterica serovar typhimurium; outline: as §5
Salmonella typhimurium [30] = experiment: Mutagenicity in Salmonella typhimurium TA98 assessed as mutagenic index at 500 ug/plate by Ames test; type: toxicity, organism-based; conditions: salmonella enterica subsp. enterica serovar typhimurium
Salmonella typhimurium [31] = experiment: Mutagenicity in Salmonella typhimurium TA100 assessed as number of revertants at 20 ug/plate by Ames test (reference value: 77 +/-4); type: toxicity, organism-based; conditions: salmonella enterica subsp. enterica serovar typhimurium; outline: as §5
Salmonella typhimurium [32] = experiment: Mutagenicity in Salmonella typhimurium TA100 assessed as number of revertants at 4 ug/plate by Ames test (reference value: 77 +/-4); type: toxicity, organism-based; conditions: salmonella enterica subsp. enterica serovar typhimurium; outline: as §5
Salmonella typhimurium [33] = experiment: Mutagenicity in Salmonella typhimurium TA1535 assessed as number of revertants at 20 ug/plate by Ames test (reference value: 10 +/- 3); type: toxicity, organism-based; conditions: salmonella enterica subsp. enterica serovar typhimurium
Mus musculus [34] = experiment: Neurotoxicity in albino Carworth Farms No.1 mouse at 30 mg/kg, ip after 0.5 hrs by rotarod test; type: toxicity, organism-based; conditions: in vivo; outline: as §1

Compound	Activity (Mus musculus [1])	Activity (Salmonella typhimurium [2])	Activity_index (Salmonella typhimurium [3])	Activity (Salmonella typhimurium [4])	Activity_index (Salmonella typhimurium [5])	Activity_index (Salmonella typhimurium [6])	Activity_index (Salmonella typhimurium [7])	Rm [8]	Activity (Mus musculus [9])	Rm [10]	Activity (Salmonella typhimurium [11])	Rm [12]	Activity (Salmonella typhimurium [13])	Activity (Salmonella typhimurium [14])	Activity_index (Salmonella typhimurium [15])	Activity (Mus musculus [16])	Activity (Mus musculus [17])	Rm [18]	Activity (Salmonella typhimurium [19])	Activity (Salmonella typhimurium [20])	further results
O=C(/C=C/c1ccccc1)N[C@H]1CCCC[C@@H]1O (racemic)	Toxic	18	0.6	6	0.7	1	1	-0.43	inactive	-0.18	19	2.054	7	72	0.9	inactive	inactive	0.33	21	70	Activity (Salmonella typhimurium [21]): 22; Activity (Mus musculus [22]): inactive; Activity_index (Salmonella typhimurium [23]): 1.4; Activity_index (Salmonella typhimurium [24]): 0.8; Activity (Mus musculus [25]): inactive; Activity (Mus musculus [26]): Toxic; Activity (Salmonella typhimurium [27]): 6; Activity (Mus musculus [28]): inactive; Activity (Salmonella typhimurium [29]): 73; Activity_index (Salmonella typhimurium [30]): 0.8; Activity (Salmonella typhimurium [31]): 79; Activity (Salmonella typhimurium [32]): 71; Activity (Salmonella typhimurium [33]): 14; Activity (Mus musculus [34]): Non-toxic
CCC(CO)NC(=O)/C=C/c1ccccc1 (racemic)	Non-toxic	19	1.3	14	1.3	0.9	0.9	-0.55	Active	-0.29	21	2.093	13	64	0.9	inactive	inactive	0.25	24	64	Activity (Salmonella typhimurium [21]): 21; Activity (Mus musculus [22]): inactive; Activity_index (Salmonella typhimurium [23]): 0.5; Activity_index (Salmonella typhimurium [24]): 0.8; Activity (Mus musculus [25]): inactive; Activity (Mus musculus [26]): Non-toxic; Activity (Salmonella typhimurium [27]): 13; Activity (Mus musculus [28]): inactive; Activity (Salmonella typhimurium [29]): 72; Activity_index (Salmonella typhimurium [30]): 0.9; Activity (Salmonella typhimurium [31]): 62; Activity (Salmonella typhimurium [32]): 68; Activity (Salmonella typhimurium [33]): 5; Activity (Mus musculus [34]): Non-toxic
